Laboratory results reported in the EternaBench riboswitch data.

Tested on: MS2 coat protein
Assay: apparent Kd, MS2 coat protein; higher = weaker binding; RNA-MaP array; tryptophan 2.4 mM where present
Outline: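 Apparent Kd: the median of filtered binding-curve fits from single clusters. Designs were transcribed on Illumina sequencing-chip clusters by stalled E. coli RNA polymerase and titrated with SNAP-549-labelled MS2 coat protein from 0.7 or 1.5 nM, doubling to 3 µM, in 100 mM Tris-HCl pH 7.5, 80 mM KCl, 4 mM MgCl2, BSA, DTT, yeast tRNA and Tween-20. Each series ran without and then with constant ligand, and green signal was normalised to red-channel RNA signal and control-cluster median Fmax.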

[1] = designed as: ON switch for tryptophan, no ligand
[2] = ligand present: tryptophan, designed as: ON switch for tryptophan
[3] = designed as: OFF switch for tryptophan, no ligand
[4] = ligand present: tryptophan, designed as: OFF switch for tryptophan

Row | Sequence | apparent Kd [1] | apparent Kd [2] | apparent Kd [3] | apparent Kd [4]
1 | GGGUGGUAGGCGGCCGCCACUGAUUUUUAUUUAUAGAUGACAUGAGGAUCACCCAUGUAGAUAUGCAGGACCGGGCCUGUUGUUU | 19.3 nM | 17.8 nM | – | –
2 | GGUUACUCUACGGCCGCCACUGGGCAUGUAAAUAACAUGAGGAUCACCCAUGUGGAAUAAAAUUACAGGACCGGGUAGUGUAACC | 254 nM | 40.2 nM | – | –
3 | GUAUUAACAAAAGUUGAUACAGUGGGUGAACGAGGACCGGUACGGCCGCCACUCGGACAUGAGGAUCACCCAUGUCCAUGUGAAA | – | – | 17.2 nM | 27.2 nM
4 | GUCCUAAGGUCGGCCGCCACUGUAGAGUGUGAGCCAUCACAUGAGGAUCACCCAUGUUGUUGCUAUAGGACCGGGAUUGUAGGAC | – | – | 12 nM | 16.4 nM
5 | UAAACUACACAUGAGGAUCACCCAUGUGGCCGAGGACCGGUACGGCCGCCACUCGUGUGUUAAUAAAAGAACCGCAAAGUUCUUU | 277 nM | 75.9 nM | – | –
6 | UAAACUACACAUGAGGAUCACCCAUGUGGCCGAGGACCGGUACGGCCGCCACUCGUGUGUUAAUAAAAGAACUGCAAAGUUCCUU | 295 nM | 86.1 nM | – | –
7 | UACUUGCUGACGGCCGCCACUAGAACAUGAGGAUCACCCAUGUAAGUGGUUGGUUCAUGGGUGACUAGGACCGGGUCAGCAAGAU | – | – | 32.3 nM | 37.3 nM
8 | UAUAUAUAUCACGAACUGUGGUGUAUGUCCCGAGGACCGGUACGGCCGCCACUCGCGUGGUUCCACAUGAGGAUCACCCAUGUUG | – | – | 18.9 nM | 22.7 nM
9 | UAUAUAUAUCACUAACUGUUCUUGAGGUCUCGAGGACCGGUACGGCCGCCACUCGUGCCGCCUCACAUGAGGAUCACCCAUGUCC | – | – | 53.7 nM | 57 nM
10 | UAUCGAGGUACAUGAGGAUCACCCAUGUAUCGAGGACCGGUACGGCCGCCACUCGAUAAUGGCGGAUCGUUAGUCCUCUUCGAUA | – | – | 10.7 nM | 11.4 nM
11 | UAUCUACAUAUAUAGGUUAUUCGAUUAUUUCGAGGACCGGUACGGCCGCCACUCGUUAACAUAUACAUGAGGAUCACCCAUGUUA | 15.4 nM | 14.5 nM | – | –
12 | UCCUGCAGAGCGGCCGCCACUGUGUUGCGUGAGGAUGACCCAACAUGAGGAUCACCCAUGUUGUUUAGGACCGGGCUUGCCUCGA | – | – | 13.4 nM | 12.3 nM
13 | UCGAAUGCGGCGGCCGCCACUCGCGGAUAACGAUAGCUUAACAUGAGGAUCACCCAUGUGUCAUGGAGGACCGGGCCCAUACCGU | 22.7 nM | 21.1 nM | – | –
14 | UCGUUUUAGUCGGCCGCCACUGAACUCAUGUUCAACAUGAGGAUCACCCAUGUACCUUAUUUUAACAGGACCGGGACGUAAUAGA | – | – | 123 nM | 97.5 nM
15 | UCUUUUUUCUUUUCUUCUUUCGGUUCUUUUCGAGGACCGGUACGGCCGCCACUCGAAACAUGAGGAUCACCCAUGUUUUGGUUUU | – | – | 11.9 nM | 17.5 nM
16 | UGAUACCAGUCGGCCGCCACUAUGCUAGAUACUAGCAAUAAAGGGCGACAUGAGGAUCACCCAUGUAGGACCGGGACUGGUAUCU | – | – | 11.2 nM | 14.8 nM
17 | UGCAUGAGGAUCGCCCGUGUCGAGCCGGUGCGAGGACCGGUACGGCCGCCACUCGAGACAUGAGGAUCACCCAUGUUGUGCGUGA | – | – | 56.5 nM | 91.4 nM
18 | UGCUAGUGAUCGGCCGCCACUGGCACCUUGAGGAUCCUGCUAAAGUACAUGAGGAUCACCCAUGUCAGGACCGGGAUCAUCAGUG | – | – | 10.4 nM | 10.5 nM
19 | UGUCGGCGAAAGUUGGCGUGUCUUGCUGGUCGAGGACCGGUACGGCCGCCACUCGAUCCUUCGCACAUGAGGAUCACCCAUGUUG | 25.5 nM | 28.5 nM | – | –
20 | UUAUAAGUACCGGUCCUCAGAUCCUCAUGACGAGGACCGGUACGGCCGCCACUCGAAACAUGAGGAUCACCCAUGUAAUAAUACC | – | – | 37.5 nM | 29.1 nM
21 | UUUAAAUAGACGGCCGCCACUGGAAUUAAUACAUGAGGAUCACCCAUGUAGAGAGAAUAAUAAUACAGGACCGGGUCUUCAUGAA | 31.4 nM | 12.5 nM | – | –
